Experiments:
[1] = tested on: Balb/MK; assay: Tested for antiproliferative activity using mouse epidermal keratinocytes cell line (BALB/MK); type: functional, cell-based
In short: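 BALB/MK mouse epidermal keratinocytes, which depend on EGF to proliferate. Compounds were kept as 10 mM DMSO stocks and freshly diluted. They were added 24 h after plating, at a final DMSO concentration of 0.5%. Growth was read by methylene blue staining after 3–5 days, and IC50 was determined.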

[2] = In vitro inhibition of the Protein kinase C tyrosine kinase activity in A431 membranes; type: cell membranes
[3] = target: Epidermal growth factor receptor (Homo sapiens, UniProt P00533); assay: In vitro inhibition of the Epidermal growth factor receptor activity in A431 membranes
[4] = target: Proto-oncogene tyrosine-protein kinase Src (Homo sapiens, UniProt P12931); assay: In vitro inhibition of the c-src tyrosine kinase activity in A431 membranes using angiotensin II as phosphate acceptor as substrate; type: cell membranes
[5] = tested on: Mus musculus; assay: Inhibition of EGF-dependent tyrosine phosphorylation in xenografts of the BT-20 tumor in nude mice.; type: functional, organism-based
[6] = target: v-abl tyrosine kinase (Abelson murine leukemia virus) (UniProt P00521); assay: In vitro inhibition of the v-abl tyrosine kinase activity using purified v-abl kinase
[7] = tested on: A431 (Homo sapiens); assay: Inhibition of EGF-dependent tyrosine phosphorylation in A431 cells.

v-abl tyrosine kinase (Abelson murine leukemia virus), sequence (P00521 whole entry, looked up): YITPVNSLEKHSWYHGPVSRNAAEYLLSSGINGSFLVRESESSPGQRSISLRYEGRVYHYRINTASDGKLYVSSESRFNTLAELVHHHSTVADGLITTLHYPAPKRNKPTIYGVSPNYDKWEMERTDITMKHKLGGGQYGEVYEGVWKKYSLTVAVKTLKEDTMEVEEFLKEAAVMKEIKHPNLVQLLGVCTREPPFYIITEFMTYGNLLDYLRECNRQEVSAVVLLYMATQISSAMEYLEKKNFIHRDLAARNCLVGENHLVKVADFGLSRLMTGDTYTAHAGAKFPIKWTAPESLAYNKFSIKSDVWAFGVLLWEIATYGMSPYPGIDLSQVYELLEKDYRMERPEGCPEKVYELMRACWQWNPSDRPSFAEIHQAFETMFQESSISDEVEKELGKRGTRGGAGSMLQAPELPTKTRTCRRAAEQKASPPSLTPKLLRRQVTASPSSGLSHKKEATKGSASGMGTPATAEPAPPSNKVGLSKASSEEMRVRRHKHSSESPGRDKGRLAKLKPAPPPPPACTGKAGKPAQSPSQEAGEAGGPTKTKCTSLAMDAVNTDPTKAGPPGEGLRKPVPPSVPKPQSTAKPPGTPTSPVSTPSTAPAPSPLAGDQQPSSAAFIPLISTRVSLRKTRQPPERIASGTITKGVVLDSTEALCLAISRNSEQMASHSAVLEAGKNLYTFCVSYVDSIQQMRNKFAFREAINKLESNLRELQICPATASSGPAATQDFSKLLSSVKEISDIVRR
Proto-oncogene tyrosine-protein kinase Src, sequence (P12931 2-536 limits assumed): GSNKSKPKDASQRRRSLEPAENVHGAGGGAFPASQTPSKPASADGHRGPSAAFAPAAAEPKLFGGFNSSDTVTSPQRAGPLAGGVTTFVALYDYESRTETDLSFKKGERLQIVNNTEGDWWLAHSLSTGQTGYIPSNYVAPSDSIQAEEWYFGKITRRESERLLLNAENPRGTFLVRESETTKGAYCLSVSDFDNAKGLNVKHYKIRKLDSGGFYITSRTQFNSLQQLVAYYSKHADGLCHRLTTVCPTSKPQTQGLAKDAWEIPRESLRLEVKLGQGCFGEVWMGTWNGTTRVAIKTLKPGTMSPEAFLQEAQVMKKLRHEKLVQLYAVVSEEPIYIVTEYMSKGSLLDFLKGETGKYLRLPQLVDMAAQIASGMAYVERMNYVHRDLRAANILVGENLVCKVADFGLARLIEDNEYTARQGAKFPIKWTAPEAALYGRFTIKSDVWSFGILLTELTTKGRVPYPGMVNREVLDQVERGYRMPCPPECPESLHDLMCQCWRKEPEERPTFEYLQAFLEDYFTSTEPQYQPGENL
Epidermal growth factor receptor, sequence (P00533 whole entry): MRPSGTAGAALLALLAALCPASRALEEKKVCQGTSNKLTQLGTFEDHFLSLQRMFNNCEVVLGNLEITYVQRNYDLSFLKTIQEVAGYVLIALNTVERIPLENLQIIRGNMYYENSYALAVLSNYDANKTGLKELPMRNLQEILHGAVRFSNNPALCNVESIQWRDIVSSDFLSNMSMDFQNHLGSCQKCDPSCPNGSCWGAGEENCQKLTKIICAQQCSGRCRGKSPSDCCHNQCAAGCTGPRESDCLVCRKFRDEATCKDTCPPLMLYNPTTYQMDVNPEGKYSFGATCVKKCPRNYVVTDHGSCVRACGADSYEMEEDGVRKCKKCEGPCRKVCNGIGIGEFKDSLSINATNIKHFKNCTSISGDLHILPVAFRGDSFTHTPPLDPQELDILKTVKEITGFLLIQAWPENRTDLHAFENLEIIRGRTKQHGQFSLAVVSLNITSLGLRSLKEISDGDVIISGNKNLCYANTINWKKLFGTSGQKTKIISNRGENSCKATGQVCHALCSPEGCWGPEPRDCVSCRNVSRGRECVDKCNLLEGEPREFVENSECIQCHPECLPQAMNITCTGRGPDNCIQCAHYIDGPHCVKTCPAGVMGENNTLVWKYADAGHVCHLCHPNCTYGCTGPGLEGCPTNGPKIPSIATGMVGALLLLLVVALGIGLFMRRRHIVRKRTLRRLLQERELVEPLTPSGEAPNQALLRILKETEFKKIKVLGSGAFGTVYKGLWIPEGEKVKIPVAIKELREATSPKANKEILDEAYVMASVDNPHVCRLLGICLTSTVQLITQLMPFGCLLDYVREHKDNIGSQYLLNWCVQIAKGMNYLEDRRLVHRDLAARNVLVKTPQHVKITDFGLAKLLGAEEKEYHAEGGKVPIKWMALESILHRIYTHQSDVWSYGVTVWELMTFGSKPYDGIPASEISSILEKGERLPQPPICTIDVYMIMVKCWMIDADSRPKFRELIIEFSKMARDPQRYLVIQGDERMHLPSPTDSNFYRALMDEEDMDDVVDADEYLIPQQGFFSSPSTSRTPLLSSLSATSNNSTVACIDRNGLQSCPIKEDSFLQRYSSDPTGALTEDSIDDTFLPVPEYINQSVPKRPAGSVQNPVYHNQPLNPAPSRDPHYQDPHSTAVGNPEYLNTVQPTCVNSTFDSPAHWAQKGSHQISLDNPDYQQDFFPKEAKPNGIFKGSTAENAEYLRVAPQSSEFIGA

Row | IC50 [2] [µM] | IC50 [3] [µM] | IC50 [4] [µM] | IC50 [5] [µM] | IC50 [6] [µM] | IC50 [7] [µM] | Compound | IC50 [1] [µM]
1 | 140 |  |  |  |  |  | C=C(CN(C)C)C(=O)c1ccc(OS(=O)(=O)c2ccc(C(=O)O)c(O)c2)cc1 | > 50
2 | > 500 | 2.1 | > 100 |  | > 100 | 100 | Cc1ccc(SCC(CN(C)C)C(=O)c2ccc(OCc3ccccc3)cc2)cc1C (configuration not stated) | 1.21
3 | > 500 | 3.9 | > 100 |  | > 100 | 50 | CN(C)CC(CNNC(N)=O)C(=O)c1ccc(OCc2ccccc2)cc1 (configuration not stated) | 2
4 | 86 | 0.67 | 50 |  | > 50 | > 100 | C=C(CN(C)C)C(=O)c1ccc(OCc2ccccc2)c(O)c1 | 3.3
5 |  | 100 |  |  |  | 100 | CC(CN(C)C)C(=O)c1ccc(OS(=O)(=O)c2ccc(C(=O)O)cc2)cc1 (configuration not stated) | > 50
6 | 110 | 1.1 | > 100 |  | > 100 | 100 | C=C(CN1CCOCC1)C(=O)c1ccc(OCc2ccccc2)cc1 | 1.8
7 | > 100 | 1.5 | > 100 |  | > 100 | > 100 | CN(C)CCC(=O)c1ccc(OCc2ccccc2)cc1 | 46.2
8 | 215 |  | > 100 |  | > 100 |  | C=C(CN(C)C)C(=O)c1ccc(OCc2ccccc2)cc1 | 6.1
9 | 500 | 0.36 | > 50 |  | > 100 | 50 | CN(C)CCC(=O)c1ccc(OCc2ccccc2)c(O)c1 | 9.3
10 | > 500 | 0.23 | > 100 |  | 50 | 100 | C=C(CN(C)C)C(=O)c1ccc(OS(=O)(=O)c2ccc(C(=O)O)cc2)cc1 | > 50
11 | 15 |  | 75 |  | 10 |  | O=c1c(-c2ccc(O)cc2)coc2cc(O)cc(O)c12 [GENISTEIN] | 

Further lines, the compound ahead of its results:

Row | Compound | IC50 [2] [µM] | IC50 [3] [µM] | IC50 [4] [µM] | IC50 [5] [µM] | IC50 [6] [µM] | IC50 [7] [µM] | IC50 [1] [µM]
12 | C=C(CN(C)C)C(=O)c1ccccc1 | 500 | 5.6 | > 100 | > 100 | > 100 |  | 9.3
13 | COC(=O)c1ccccc1SCC(CN(C)C)C(=O)c1ccc(OCc2ccccc2)cc1 (configuration not stated) | > 500 | 8.8 | > 100 |  | > 100 | 25 | 1.24
14 | CN(C)CC(CSc1ccccc1)C(=O)c1ccc(OCc2ccccc2)cc1 (configuration not stated) | > 500 | 7.3 | > 50 |  | > 50 | 100 | 1.6
15 | CCOC(=O)C1CCN(CCC(=O)c2ccc(OCc3ccccc3)cc2)CC1 | > 500 | 0.3 | > 100 |  | > 100 | > 100 | 40.2
16 | O=C(CCN1CCOCC1)c1ccc(OCc2ccccc2)cc1 | 420 | 1.5 | > 100 |  | > 100 | > 100 | 33.9
17 | CN(C)CC(CSCCN)C(=O)c1ccc(OCc2ccccc2)cc1 (configuration not stated) | > 100 | 8.8 | > 100 |  | > 50 | 25 | 4.1
18 | CN(C)CCCC(=O)c1ccc(OCc2ccccc2)cc1 |  | > 100 |  |  | > 100 | > 100 | > 50
19 | C=C(CN1CCCCC1)C(=O)c1ccc(OCc2ccccc2)cc1 | 140 | 1.1 | > 100 |  | > 100 | > 100 | 3.5
20 | C=C(CN1CCNCC1)C(=O)c1ccc(OCc2ccccc2)cc1 | 310 | 1.5 | > 100 |  | > 100 | > 100 | 0.95
21 | O=C(CCN1CCCCC1)c1ccc(OCc2ccccc2)cc1 | > 500 | 1.8 | > 100 |  | > 100 | 100 | 25.6
22 | C=C(CN(C)C)C(=O)c1ccc(OS(=O)(=O)c2ccc(C(=O)N(C)C)cc2)cc1 | 180 | 0.7 | > 50 |  | 70 |  | 2.8
